Measurements: article PMC4306506 (Journal of Medicinal Chemistry, 2014)
Positions of bridges follow the written chain, without caps; N, C: chain ends. Residues, ends and D or L forms follow the SMILES beside them.

What was measured:
[1] = target: complement C3 (Homo sapiens, UniProt P01024); assay: Complement inhibition across biochemical and functional assays; conditions: C3b ELISA, C5b-9 ELISA, hemolytic assay
[2] = Apparent solubility by absorbance at 280 nm; format: physicochemical; conditions: PBS pH 7.4, absorbance at 280 nm
Summary of the method: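 About 1 mg test peptide in 200 μL PBS pH 7.4; upper reportable limit 5 mg/mL. Vortexed 30 s, centrifuged 13000g for 5 min. Supernatant A280 converted to concentration by Beer–Lambert, using extinction coefficients from each peptide's Trp and Tyr count. Samples kept at 4 °C and re-read at 24 and 48 h. Mean and standard deviation of three readings per sample.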

[3] = phase II, NCT00473928 and NCT01157065; cited from earlier work

Chain of complement C3 (P01024 23-667 limits assumed): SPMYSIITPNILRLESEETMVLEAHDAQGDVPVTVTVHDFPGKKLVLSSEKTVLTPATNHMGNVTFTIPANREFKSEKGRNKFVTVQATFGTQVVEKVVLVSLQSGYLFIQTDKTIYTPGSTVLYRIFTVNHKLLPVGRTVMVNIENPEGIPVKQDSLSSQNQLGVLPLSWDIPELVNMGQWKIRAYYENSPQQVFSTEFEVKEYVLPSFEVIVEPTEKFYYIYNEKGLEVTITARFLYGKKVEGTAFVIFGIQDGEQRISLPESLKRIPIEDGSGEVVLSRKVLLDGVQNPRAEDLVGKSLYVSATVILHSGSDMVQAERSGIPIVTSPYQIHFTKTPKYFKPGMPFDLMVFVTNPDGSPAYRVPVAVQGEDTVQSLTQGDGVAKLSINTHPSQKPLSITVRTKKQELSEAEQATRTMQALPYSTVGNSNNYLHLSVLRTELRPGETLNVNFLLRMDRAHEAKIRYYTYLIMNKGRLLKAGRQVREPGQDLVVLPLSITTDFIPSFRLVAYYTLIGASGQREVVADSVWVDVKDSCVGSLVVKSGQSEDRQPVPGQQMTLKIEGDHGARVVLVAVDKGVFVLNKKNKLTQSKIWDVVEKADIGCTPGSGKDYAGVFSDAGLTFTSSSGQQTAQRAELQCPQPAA
Chain of complement C3 (P01024 672-1663 partner limits assumed): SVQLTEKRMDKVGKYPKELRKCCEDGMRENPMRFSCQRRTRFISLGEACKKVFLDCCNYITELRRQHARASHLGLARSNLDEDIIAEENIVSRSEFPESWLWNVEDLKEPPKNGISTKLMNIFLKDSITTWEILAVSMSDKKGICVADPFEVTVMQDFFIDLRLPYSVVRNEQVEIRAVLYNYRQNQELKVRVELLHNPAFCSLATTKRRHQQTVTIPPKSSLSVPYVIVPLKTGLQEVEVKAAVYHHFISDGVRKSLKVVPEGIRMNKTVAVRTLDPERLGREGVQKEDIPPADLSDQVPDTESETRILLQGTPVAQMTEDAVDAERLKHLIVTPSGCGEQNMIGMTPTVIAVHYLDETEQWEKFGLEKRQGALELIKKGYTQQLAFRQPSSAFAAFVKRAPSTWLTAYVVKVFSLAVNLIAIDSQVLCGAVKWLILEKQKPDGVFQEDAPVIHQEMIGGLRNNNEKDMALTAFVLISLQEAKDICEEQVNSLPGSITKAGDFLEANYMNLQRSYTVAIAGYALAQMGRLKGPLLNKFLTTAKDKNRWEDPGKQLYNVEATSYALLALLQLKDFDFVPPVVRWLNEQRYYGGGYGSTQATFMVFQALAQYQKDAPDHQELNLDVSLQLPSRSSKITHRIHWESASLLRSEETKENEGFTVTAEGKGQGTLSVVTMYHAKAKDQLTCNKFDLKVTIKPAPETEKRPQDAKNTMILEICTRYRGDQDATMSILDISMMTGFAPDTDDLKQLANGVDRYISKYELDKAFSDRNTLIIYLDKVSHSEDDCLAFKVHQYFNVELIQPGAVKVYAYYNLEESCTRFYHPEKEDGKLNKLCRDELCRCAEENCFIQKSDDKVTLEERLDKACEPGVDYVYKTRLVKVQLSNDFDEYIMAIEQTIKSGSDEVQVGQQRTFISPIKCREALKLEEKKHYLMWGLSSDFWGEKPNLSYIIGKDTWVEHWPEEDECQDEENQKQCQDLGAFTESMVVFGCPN

Row | Structure (SMILES) | Complement inhibitory activity relative to controls, in words [1] | Solubility, in words [2] | Retinal thickness in AMD patients in comparison to ranibizumab [3]
1 | CC[C@H](C)[C@H](NC(C)=O)C(=O)N[C@H]1CSSC[C@@H](C(=O)N[C@H](C(N)=O)[C@@H](C)O)NC(=O)[C@H](CCCNC(=N)N)NC(=O)[C@H](Cc2c[nH]cn2)NC(=O)[C@@](C)(CC)NC(=O)CNC(=O)[C@H](Cc2c[nH]c3ccccc23)NC(=O)[C@H](CC(=O)O)NC(=O)[C@H](CCC(N)=O)NC(=O)[C@H](Cc2c[nH]c3ccccc23)NC(=O)[C@H](C(C)C)NC1=O [Peptide 3, Ac- ICV W QDWG{Rea}HRCT-NH2] | inhibitory activity similar to meW4A9 | greatly improved aqueous solubility | –
2 | C=CC[C@@]1(C)NC(=O)CNC(=O)[C@H](Cc2c[nH]c3ccccc23)NC(=O)[C@H](CC(=O)O)NC(=O)[C@H](CCC(N)=O)NC(=O)[C@H](Cc2c[nH]c3ccccc23)NC(=O)[C@H](C(C)C)NC(=O)[C@@H](NC(=O)[C@@H](NC(C)=O)[C@@H](C)CC)CSSC[C@@H](C(=O)N[C@H](C(N)=O)[C@@H](C)O)NC(=O)[C@H](CCCNC(=N)N)NC(=O)[C@H](Cc2c[nH]cn2)NC1=O [Peptide 4, Ac- ICV W QDWG{Aal}HRCT-NH2] | inhibitory activity similar to meW4A9 | greatly improved aqueous solubility | –
3 | CC[C@H](C)[C@H](NC(C)=O)C(=O)N[C@H]1CSSC[C@@H](C(=O)N[C@H](C(N)=O)[C@@H](C)O)NC(=O)[C@H](CCCNC(=N)N)NC(=O)[C@H](Cc2c[nH]cn2)NC(=O)[C@](C)(CC)NC(=O)CNC(=O)[C@H](Cc2c[nH]c3ccccc23)NC(=O)[C@H](CC(=O)O)NC(=O)[C@H](CCC(N)=O)NC(=O)[C@H](Cc2c[nH]c3ccccc23)NC(=O)[C@H](C(C)C)NC1=O [Peptide 5, Ac- ICV W QDWG{Sea}HRCT-NH2] | inhibitory activity similar to meW4A9 | greatly improved aqueous solubility | –
4 | CC(=O)N[C@@H](CC(N)=O)C(=O)N[C@@H](CC(N)=O)C(=O)N[C@@H](CC(C)C)C(=O)N[C@H]1CSSC[C@@H](C(=O)N[C@H](C(N)=O)[C@@H](C)O)NC(=O)[C@H](CCCNC(=N)N)NC(=O)[C@H](Cc2c[nH]cn2)NC(=O)[C@H](C)NC(=O)CNC(=O)[C@H](Cc2c[nH]c3ccccc23)NC(=O)[C@H](CC(=O)O)NC(=O)[C@H](CCC(N)=O)NC(=O)[C@H](Cc2c[nH]c3ccccc23)NC(=O)[C@H](C(C)C)NC1=O [Peptide 7, Ac-NNLCV W QDWG A HRCT-NH2] (Ac-NNLCVWQDWGAHRCT-NH2; disulfide 4-14) | inhibitory activity similar to meW4A9 | greatly improved aqueous solubility | –
5 | CC(=O)N[C@@H](CC(N)=O)C(=O)N[C@@H](CCCNC(=N)N)C(=O)N[C@@H](CC(C)C)C(=O)N[C@H]1CSSC[C@@H](C(=O)N[C@H](C(N)=O)[C@@H](C)O)NC(=O)[C@H](CCCNC(=N)N)NC(=O)[C@H](Cc2c[nH]cn2)NC(=O)[C@H](C)NC(=O)CNC(=O)[C@H](Cc2c[nH]c3ccccc23)NC(=O)[C@H](CC(=O)O)NC(=O)[C@H](CCC(N)=O)NC(=O)[C@H](Cc2c[nH]c3ccccc23)NC(=O)[C@H](C(C)C)NC1=O [Peptide 8, Ac-NRLCV W QDWG A HRCT-NH2] (Ac-NRLCVWQDWGAHRCT-NH2; disulfide 4-14) | inhibitory activity similar to meW4A9 | greatly improved aqueous solubility | –
6 | CC[C@H](C)[C@H](NC(=O)[C@H](CO)NC(=O)[C@H](CCCNC(=N)N)NC(C)=O)C(=O)N[C@H]1CSSC[C@@H](C(=O)N[C@H](C(N)=O)[C@@H](C)O)NC(=O)[C@H](CCCNC(=N)N)NC(=O)[C@H](Cc2c[nH]cn2)NC(=O)[C@H](C)NC(=O)CNC(=O)[C@H](Cc2c[nH]c3ccccc23)NC(=O)[C@H](CC(=O)O)NC(=O)[C@H](CCC(N)=O)NC(=O)[C@H](Cc2c[nH]c3ccccc23)NC(=O)[C@H](C(C)C)NC1=O [Peptide 9, Ac-RSICV W QDWG A HRCT-NH2] | inhibitory activity similar to meW4A9 | greatly improved aqueous solubility | –
7 | CC[C@H](C)[C@H](NC(C)=O)C(=O)N[C@H]1CSSC[C@@H](C(=O)N[C@H](C(N)=O)[C@@H](C)O)NC(=O)[C@H](CCCNC(=N)N)NC(=O)[C@H](Cc2c[nH]cn2)NC(=O)[C@H](C)NC(=O)CNC(=O)[C@H](Cc2c[nH]c3ccccc23)NC(=O)[C@H](CC(=O)O)NC(=O)[C@H](CCC(N)=O)NC(=O)[C@H](Cc2cn(C)c3ccccc23)NC(=O)[C@H](C(C)C)NC1=O [meW4A9, Ac- ICV{meW}QDWG A HRCT-NH2] | – | – | did not yield reduced retinal thickness
